Source: ChEMBL document CHEMBL3822438, “Chlorin p6-Based Water-Soluble Amino Acid Derivatives as Potent Photosensitizers for Photodynamic Therapy” (J Med Chem, 2016)
pIC50: −log10 of the molar value. Converted amounts (≈) assume the structure as drawn. The source made the active and inactive calls. No cut-off for these calls is given here.

How the values were obtained:
[1] = Dark toxicity in human A375 cells assessed as cell viability after 48 hrs by cell counting kit-8 based spectrophotometric analysis; design: species or system A-375; conditions: human, A375 cells
Summary of the method: (§1)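 CCK-8 dark toxicity. 5×10^3 cells seeded in 10% FBS medium (A375 in DMEM, B16-F10 in RPMI 1640). Exposed to graded compound concentrations for 48 h at 37 °C, kept in the dark. Fresh medium and CCK-8 added for 1.5 h, then absorbance read at 450 nm to give IC50. Ratio is dark IC50 over IC50 under light.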

[2] = Dark toxicity in mouse B16F10 cells assessed as cell viability after 48 hrs by cell counting kit-8 based spectrophotometric analysis; design: species or system B16-F10; conditions: mouse, B16F10 cells; summary of the method: as §1
[3] = Ratio of IC50 for dark toxicity to IC50 for phototoxicity in human A375 cells; format: cell-based, A-375; conditions: A375 cells, read-out: Ratio IC50; summary of the method: as §1
[4] = Ratio of IC50 for dark toxicity to IC50 for phototoxicity in mouse B16F10 cells by cell counting kit-8 based spectrophotometric analysis; design: species or system B16-F10; conditions: B16F10 cells, read-out: Ratio IC50; summary of the method: as §1
[5] = Phototoxicity in mouse B16F10 cells assessed as cell viability after 24 hrs followed by irradiation with diode laser at 10 J/cm'2 measured after 24 hrs by cell counting kit-8 based spectrophotometric analysis; format: functional, B16-F10; conditions: Mus musculus, B16-F10, light or radiation study, 24 h
Summary of the method: (§2)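 Phototoxicity by CCK-8. Cells loaded with a range of compound concentrations for 24 h at 37 °C, irradiated with a 678 nm diode laser at 10 J/cm², then incubated a further 24 h. Viability read as absorbance at 450 nm after 1.5 h with CCK-8.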

[6] = system: A-375; assay: Phototoxicity in human A375 cells assessed as cell viability after 24 hrs followed by irradiation with diode laser at 10 J/cm'2 measured after 24 hrs by cell counting kit-8 based spectrophotometric analysis; format: functional; conditions: Homo sapiens, A-375, light or radiation study, 24 h; summary of the method: as §2
[7] = Dark toxicity in mouse B16F10 cells assessed as reduction in cell surviving fraction at 50 to 300 uM after 48 hrs by cell counting kit-8 based spectrophotometric analysis; conditions: b16-f10, 48 h
Summary of the method: (§3)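 Survival fraction measured in the dark by CCK-8 after 48 h exposure at 37 °C to 300 µM or 50 µM. Cells were in 10% FBS medium (A375 in DMEM, B16-F10 in RPMI 1640). Viability read as absorbance at 450 nm after 1.5 h with CCK-8.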

[8] = system: A-375; assay: Dark toxicity in human A375 cells assessed as reduction in cell surviving fraction at 50 to 300 uM after 48 hrs by cell counting kit-8 based spectrophotometric analysis; conditions: a-375, 48 h; summary of the method: as §3
[9] = system: B16-F10; assay: Phototoxicity in mouse B16F10 cells assessed as reduction in cell surviving fraction by irradiation with diode laser at 10 J/cm'2 after 24 hrs by cell counting kit-8 based spectrophotometric analysis; format: functional
Summary of the method: (§4)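 Survival fraction after PDT. Cells held 24 h at 2 µM or 0.2 µM, irradiated at 678 nm with 10 J/cm², then cultured another 24 h. Viability measured by CCK-8 at 450 nm.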

[10] = system: A-375; assay: Phototoxicity in human A375 cells assessed as reduction in cell surviving fraction by irradiation with diode laser at 10 J/cm'2 after 24 hrs by cell counting kit-8 based spectrophotometric analysis; format: functional; summary of the method: as §4
[11] = Antitumor activity against B16F10 cells implanted in C57BL/6 mouse assessed as survival time at 1 mg/kg, iv administered for 2 hrs followed by irradiation with laser at 150 J/cm'2 for 10 mins (reference value: 13 days); format: functional, B16-F10
[12] = system: B16-F10; assay: Phototoxicity in mouse B16F10 cells assessed as reduction in cell surviving fraction by irradiation with diode laser at 10 J/cm'2 at 5 uM after 24 hrs by cell counting kit-8 based spectrophotometric analysis; format: functional
Summary of the method: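 B16-F10 cells exposed to 5 µM for 24 h, then given varying 678 nm laser light doses. After a further 24 h, survival fraction was read by CCK-8 absorbance at 450 nm.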

[13] = system: B16-F10; assay: Induction of apoptosis in mouse B16F10 cells assessed as early apoptotic cells at 2 uM after 24 hrs followed by irradiation with diode laser at 10 J/cm'2 by alexa fluor 488 annexin V/PI double staining based flow cytometry (reference value: 0.08%); format: functional
[14] = system: B16-F10; assay: Induction of apoptosis in mouse B16F10 cells assessed as early apoptotic cells at 5 uM after 24 hrs followed by irradiation with diode laser at 10 J/cm'2 by alexa fluor 488 annexin V/PI double staining based flow cytometry (reference value: 0.08%); format: functional
[15] = Ratio of IC50 for dark toxicity to IC50 for phototoxicity in mouse B16F10 cells by MTT assay; format: cell-based, B16-F10; conditions: B16F10 cells, read-out: Ratio IC50
Summary of the method: (§5)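 B16-F10 cells in RPMI 1640 with 10% FBS. Dark arm: compound for 48 h. Light arm: compound for 24 h, then 678 nm diode laser at 10 J/cm², then a further 24 h. Read-out by MTT for 4 h, formazan dissolved in DMSO, absorbance at 490 nm. Ratio is dark IC50 over light IC50.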

[16] = Ratio of IC50 for test compound to IC50 for verteporfin for dark toxicity in human A375 cells by cell counting kit-8 based spectrophotometric analysis; design: species or system A-375; conditions: read-out: Ratio IC50
[17] = Drug uptake in nucleus of mouse B16F10 cells at 10 uM incubated in dark for 24 hrs by confocal microscopy; format: ADME, cell-based; conditions: b16-f10, 24 h
[18] = Dark toxicity in mouse B16F10 cells assessed as cell viability after 48 hrs by MTT assay; format: cell-based, B16-F10; conditions: mouse, B16F10 cells; summary of the method: as §5
[19] = Drug uptake in golgi apparatus of mouse B16F10 cells at 10 uM incubated in dark for 24 hrs by golgi tracker green dye based confocal microscopy; format: ADME, cell-based; conditions: b16-f10, 24 h
[20] = system: B16-F10; assay: Induction of apoptosis in mouse B16F10 cells assessed as necrotic/late apoptotic cells at 5 uM after 24 hrs followed by irradiation with diode laser at 10 J/cm'2 by alexa fluor 488 annexin V/PI double staining based flow cytometry (reference value: 1.94%); format: functional
[21] = system: B16-F10; assay: Induction of apoptosis in mouse B16F10 cells assessed as necrotic/late apoptotic cells at 2 uM after 24 hrs followed by irradiation with diode laser at 10 J/cm'2 by alexa fluor 488 annexin V/PI double staining based flow cytometry (reference value: 1.94%); format: functional
[22] = Drug uptake in mitochondria of mouse B16F10 cells at 10 uM incubated in dark for 24 hrs by mito tracker green FM dye based confocal microscopy; format: ADME; conditions: b16-f10, 24 h
[23] = Ratio of IC50 for dark toxicity to IC50 for phototoxicity in human A375 cells by CCK-8 assay
[24] = Ratio of IC50 for test compound to IC50 for verteporfin for dark toxicity in mouse B16F10 cells by cell counting kit-8 based spectrophotometric analysis; design: species or system B16-F10; conditions: read-out: Ratio IC50
[25] = Aqueous solubility of the compound in PBS buffer at pH 7.4; format: physicochemical
[26] = Drug uptake in lysosomes of mouse B16F10 cells at 10 uM incubated in dark for 24 hrs by lyso tracker green dye based confocal microscopy; format: ADME, cell-based, Lysosome; conditions: b16-f10, 24 h
[27] = Drug uptake in endoplasmic reticulum of mouse B16F10 cells at 10 uM incubated in dark for 24 hrs by ER tracker green dye based confocal microscopy; format: ADME, cell-based; conditions: b16-f10, 24 h
[28] = system: B16-F10; assay: Antitumor activity against B16F10 cells implanted in C57BL/6 mouse assessed as tumor growth inhibition at 1 mg/kg, iv administered for 2 hrs followed by irradiation with laser at 150 J/cm'2 for 10 mins; format: functional, organism-based
Summary of the method: (§6)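 B16-F10 cells (2×10^4) inoculated subcutaneously into the right thigh of male C57BL/6 mice aged 6-8 weeks. Mice with tumours 6-8 mm in diameter were used, 5 per group. Irradiation at 678 nm diode laser, 250 mW/cm² for 10 min, 2 h after i.v. dosing. Tumour volume measured by caliper as (W²×L)/2. Survival recorded daily and analysed by Kaplan-Meier with log-rank test.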

[29] = (§7) Phototoxicity in mouse B16F10 cells assessed as cell viability after 24 hrs followed by irradiation with diode laser at 10 J/cm'2 measured after 24 hrs by MTT assay; format: functional, cell-based, B16-F10; conditions: Mus musculus, B16-F10, light or radiation study, 24 h; summary of the method: as §5
[30] = system: B16-F10; assay: as §7; format: functional, cell-based; summary of the method: as §5
[31] = system: B16-F10; assay: Induction of apoptosis in mouse B16F10 cells assessed as necrotic/late apoptotic cells after 24 hrs followed by irradiation with diode laser at 10 J/cm'2 by alexa fluor 488 annexin V/PI double staining based flow cytometry; format: functional, cell-based
[32] = system: B16-F10; assay: Antitumor activity against B16F10 cells implanted in C57BL/6 mouse assessed as tumor growth inhibition at 2 mg/kg, iv administered for 2 hrs followed by irradiation with laser at 150 J/cm'2 for 10 mins; format: functional, organism-based; summary of the method: as §6
[33] = system: B16-F10; assay: Antitumor activity against B16F10 cells implanted in C57BL/6 mouse assessed as survival time at 2 mg/kg, iv administered for 2 hrs followed by irradiation with laser at 150 J/cm'2 for 10 mins (reference value: 13 days); format: functional, organism-based; summary of the method: as §6

CCC1=C(C)c2cc3[nH]c(cc4nc(c(C(=O)OC)c5[nH]c(cc1n2)c(C)c5C(=O)OC)C(CCC(=O)N[C@@H](CCC(=O)O)C(=O)O)=C4C)[C@@]1(C)C3=CC=C(C(=O)OC)[C@H]1C(=O)OC
IC50 at 48 h [1]: 286 µM | IC50 at 48 h [2]: 224 µM | selectivity ratio [3]: 40.3 | selectivity ratio [4]: 55.3 | pIC50 [5]: 5.39 | pIC50 [6]: 5.15

C=Cc1c(C)c2cc3nc(c(C(=O)OC)c4[nH]c(cc5nc(cc1[nH]2)C(C)=C5CC)c(C)c4C(=O)OC)[C@@H](CCC(=O)N[C@@H](CCC(=O)O)C(=O)O)[C@@H]3C
Activity [7]: Non-toxic | IC50 at 48 h [1]: > 300 µM | Activity [8]: Non-toxic | Activity [9]: Dose-dependent effect | Activity [10]: Dose-dependent effect | IC50 at 48 h [2]: 284 µM | selectivity ratio [3]: > 195 | selectivity ratio [4]: 233 | pIC50 [5]: 5.91 | pIC50 [6]: 5.81

C=Cc1c(C)c2cc3nc(c(C(=O)OC)c4[nH]c(cc5nc(cc1[nH]2)C(C)=C5CC)c(C)c4C(=O)OC)[C@@H](CCC(=O)N[C@@H](CC(=O)O)C(=O)O)[C@@H]3C
Activity [7]: Non-toxic | MST [11]: 21 days | IC50 at 48 h [1]: > 300 µM | Activity [8]: Non-toxic | Activity [12]: Active | Activity [13]: 0.3% | Activity [14]: 5.61% | selectivity ratio [15]: > 400 | Activity [9]: Dose-dependent effect | selectivity ratio [16]: > 8.3 | Drug uptake [17]: Not Active | IC50 at 48 h [18]: > 300 µM | Drug uptake [19]: Active | Activity [10]: Dose-dependent effect | IC50 at 48 h [2]: > 300 µM | Activity [20]: 82.05% | selectivity ratio [3]: > 306 | Activity [21]: 68.23% | Drug uptake [22]: Active | selectivity ratio [23]: > 306 | selectivity ratio [24]: > 8.3 | solubility [25]: 41.7 µM (≈ 30.3 µg/mL) | Drug uptake [26]: Active | selectivity ratio [4]: > 441 | pIC50 [5]: 6.17 | Drug uptake [27]: Active | TGI [28]: Active | pIC50 [29]: 6.12 | Activity [30]: Dose-dependent effect | Activity [31]: Dose-dependent effect | pIC50 [6]: 6.01

VERTEPORFIN
TGI [32]: Active | MST [33]: 18 days
